Laboratory results published in ChEMBL document CHEMBL5303300, “EUbOPEN Chemogenomics Library - Multiplex” (2023).
“And” between values parts separate entries of the source, which are not always exact repeats. Equal entries are not always repeated.

Tested on: Fibroblast
Test: Multiplex assay against human fibroblast
Assay type: toxicity, cell-based
Settings: number of replicates 2
In short: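 Cells were classed with CellPathfinder machine-learning gating, first as Hoechst high-intensity objects or normal cells, then (normal cells) as healthy, pyknosed or fragmented nuclei, and finally (pyknosed cells) as mitotic or apoptotic. Staining of live cells at seeding used Hoechst33342, BioTracker Green Microtubule Cytoskeleton Dye, MitoTracker Red and Annexin V Alexa Fluor 680, with imaging on a CQ1 microscope at 37°C and 5% CO2 after compound addition. Tubulin, mitochondrial-mass and membrane-permeability phenotypes are per cents of healthy-nucleus cells.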

[1] = 12 h, 1 µM, compound concentration 1 uM
[2] = 12 h, 10 µM, compound concentration 10 uM
[3] = 24 h, 1 µM, compound concentration 1 uM
[4] = 24 h, 10 µM, compound concentration 10 uM
[5] = 48 h, 1 µM, compound concentration 1 uM
[6] = 48 h, 10 µM, compound concentration 10 uM

**Q.** Which results are given for CNc1ncc2cc(-c3ccc(-c4cccc(C)n4)cc3Cl)c(=O)n(C[C@H]3OC[C@H](N)CO3)c2n1?
**A.** Population Apoptotic (%) [1]: 43% and 42%; Population Fragmented Nuclei (%) [1]: 9% and 17%; Population Healthy Nuclei (%) [1]: 51% and 52%; Population Hoechst High Intensity Objects (%) [1]: 0%; Population Membrane Permeable-Phenotype (%) [1]: 10%; Population Mitochondria Different-Phenotype (%) [1]: 0%; Population Mitotic Cells (%) [1]: 56% and 57%; Population Normal (%) [1]: 100%; Population Pyknosed Nuclei (%) [1]: 39% and 30%; Population Tubulin-Different-Phenotype (%) [1]: 21% and 18%; Total Cell Count [1]: 176 and 246; Population Apoptotic (%) [2]: 44% and 35%; Population Fragmented Nuclei (%) [2]: 22% and 26%; Population Healthy Nuclei (%) [2]: 26% and 28%; Population Hoechst High Intensity Objects (%) [2]: 1% and 7%; Population Membrane Permeable-Phenotype (%) [2]: 23% and 16%; Population Mitochondria Different-Phenotype (%) [2]: 0%; Population Mitotic Cells (%) [2]: 55% and 64%; Population Normal (%) [2]: 98% and 92%; Population Pyknosed Nuclei (%) [2]: 50% and 45%; Population Tubulin-Different-Phenotype (%) [2]: 55% and 51%; Total Cell Count [2]: 227 and 323; Population Apoptotic (%) [3]: 41% and 67%; Population Fragmented Nuclei (%) [3]: 14% and 21%; Population Healthy Nuclei (%) [3]: 56%; Population Hoechst High Intensity Objects (%) [3]: 0%; Population Membrane Permeable-Phenotype (%) [3]: 25% and 13%; Population Mitochondria Different-Phenotype (%) [3]: 0%; Population Mitotic Cells (%) [3]: 58% and 32%; Population Normal (%) [3]: 100% and 99%; Population Pyknosed Nuclei (%) [3]: 28% and 21%; Population Tubulin-Different-Phenotype (%) [3]: 29% and 15%; Total Cell Count [3]: 179 and 248; Population Apoptotic (%) [4]: 45% and 65%; Population Fragmented Nuclei (%) [4]: 27% and 23%; Population Healthy Nuclei (%) [4]: 34% and 36%; Population Hoechst High Intensity Objects (%) [4]: 7% and 4%; Population Membrane Permeable-Phenotype (%) [4]: 31% and 34%; Population Mitochondria Different-Phenotype (%) [4]: 5% and 4%; Population Mitotic Cells (%) [4]: 54% and 34%; Population Normal (%) [4]: 92% and 95%; Population Pyknosed Nuclei (%) [4]: 38% and 39%; Population Tubulin-Different-Phenotype (%) [4]: 37% and 59%; Total Cell Count [4]: 304 and 248; Population Apoptotic (%) [5]: 61% and 86%; Population Fragmented Nuclei (%) [5]: 22% and 24%; Population Healthy Nuclei (%) [5]: 64% and 66%; Population Hoechst High Intensity Objects (%) [5]: 0%; Population Membrane Permeable-Phenotype (%) [5]: 36% and 19%; Population Mitochondria Different-Phenotype (%) [5]: 0%; Population Mitotic Cells (%) [5]: 38% and 13%; Population Normal (%) [5]: 100%; Population Pyknosed Nuclei (%) [5]: 12% and 9%; Population Tubulin-Different-Phenotype (%) [5]: 39% and 19%; Total Cell Count [5]: 171 and 237; Population Apoptotic (%) [6]: 42% and 24%; Population Fragmented Nuclei (%) [6]: 19% and 28%; Population Healthy Nuclei (%) [6]: 57% and 51%; Population Hoechst High Intensity Objects (%) [6]: 9% and 11%; Population Membrane Permeable-Phenotype (%) [6]: 40% and 39%; Population Mitochondria Different-Phenotype (%) [6]: 2% and 1%; Population Mitotic Cells (%) [6]: 57% and 75%; Population Normal (%) [6]: 90% and 88%; Population Pyknosed Nuclei (%) [6]: 23% and 20%; Population Tubulin-Different-Phenotype (%) [6]: 33% and 29%; Total Cell Count [6]: 268 and 338

**Q.** What does the source list for Cc1ccc2c(N)c(C(=O)NC3CCc4cc(N5CC6CCC(C5)N6)ccc4C3)sc2n1.O=CO (configuration not stated)?
**A.** Population Apoptotic (%) [1]: 50% and 54%; Population Fragmented Nuclei (%) [1]: 16%; Population Healthy Nuclei (%) [1]: 73% and 68%; Population Hoechst High Intensity Objects (%) [1]: 0% and 1%; Population Membrane Permeable-Phenotype (%) [1]: 2%; Population Mitochondria Different-Phenotype (%) [1]: 1% and 2%; Population Mitotic Cells (%) [1]: 50% and 45%; Population Normal (%) [1]: 99% and 98%; Population Pyknosed Nuclei (%) [1]: 10% and 15%; Population Tubulin-Different-Phenotype (%) [1]: 17% and 14%; Total Cell Count [1]: 232 and 283; Population Apoptotic (%) [2]: 38% and 26%; Population Fragmented Nuclei (%) [2]: 16% and 24%; Population Healthy Nuclei (%) [2]: 53% and 55%; Population Hoechst High Intensity Objects (%) [2]: 3% and 5%; Population Membrane Permeable-Phenotype (%) [2]: 4% and 2%; Population Mitochondria Different-Phenotype (%) [2]: 3% and 1%; Population Mitotic Cells (%) [2]: 61% and 73%; Population Normal (%) [2]: 96% and 94%; Population Pyknosed Nuclei (%) [2]: 29% and 20%; Population Tubulin-Different-Phenotype (%) [2]: 23% and 22%; Total Cell Count [2]: 238 and 259; Population Apoptotic (%) [3]: 46% and 52%; Population Fragmented Nuclei (%) [3]: 14%; Population Healthy Nuclei (%) [3]: 75% and 71%; Population Hoechst High Intensity Objects (%) [3]: 0%; Population Membrane Permeable-Phenotype (%) [3]: 2% and 1%; Population Mitochondria Different-Phenotype (%) [3]: 3% and 2%; Population Mitotic Cells (%) [3]: 53% and 47%; Population Normal (%) [3]: 100% and 99%; Population Pyknosed Nuclei (%) [3]: 10% and 14%; Population Tubulin-Different-Phenotype (%) [3]: 15% and 14%; Total Cell Count [3]: 259 and 302; Population Apoptotic (%) [4]: 48% and 45%; Population Fragmented Nuclei (%) [4]: 18% and 23%; Population Healthy Nuclei (%) [4]: 42% and 48%; Population Hoechst High Intensity Objects (%) [4]: 7% and 6%; Population Membrane Permeable-Phenotype (%) [4]: 2% and 1%; Population Mitochondria Different-Phenotype (%) [4]: 13% and 8%; Population Mitotic Cells (%) [4]: 51% and 54%; Population Normal (%) [4]: 92% and 93%; Population Pyknosed Nuclei (%) [4]: 39% and 28%; Population Tubulin-Different-Phenotype (%) [4]: 23% and 15%; Total Cell Count [4]: 228 and 250; Population Apoptotic (%) [5]: 56% and 60%; Population Fragmented Nuclei (%) [5]: 27% and 18%; Population Healthy Nuclei (%) [5]: 67% and 71%; Population Hoechst High Intensity Objects (%) [5]: 0%; Population Membrane Permeable-Phenotype (%) [5]: 1%; Population Mitochondria Different-Phenotype (%) [5]: 1% and 3%; Population Mitotic Cells (%) [5]: 43% and 40%; Population Normal (%) [5]: 99%; Population Pyknosed Nuclei (%) [5]: 5% and 10%; Population Tubulin-Different-Phenotype (%) [5]: 18% and 17%; Total Cell Count [5]: 294 and 298; Population Apoptotic (%) [6]: 67% and 55%; Population Fragmented Nuclei (%) [6]: 20% and 22%; Population Healthy Nuclei (%) [6]: 29% and 36%; Population Hoechst High Intensity Objects (%) [6]: 11% and 10%; Population Membrane Permeable-Phenotype (%) [6]: 7% and 2%; Population Mitochondria Different-Phenotype (%) [6]: 21% and 16%; Population Mitotic Cells (%) [6]: 32% and 44%; Population Normal (%) [6]: 88% and 89%; Population Pyknosed Nuclei (%) [6]: 49% and 40%; Population Tubulin-Different-Phenotype (%) [6]: 25% and 15%; Total Cell Count [6]: 194 and 215
